From ChEMBL document CHEMBL4425127 (J Med Chem, 2016)
Active and inactive are the calls of the source. The rule behind the calls is not given here.

System: Neuraminidase (Influenza A virus (strain A/Udorn/307/1972 H3N2)), P0DOF9 [E119V,I222L]
Assay: Binding affinity to zanamivir/oseltamivir resistant recombinant Influenza A virus (A/Moscow/10/99(H3N2)) Neuraminidase N2 E119V/I222L double mutant expressed in baculovirus infected insect cells at 100 to 1000 nM measured up to 160 sec by surface plasmon resonance analysis
Outline: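 NA covalently immobilised on CM5 chip by amine coupling. Analyte passed over at several concentrations in running buffer. BSA served as negative control protein. Constants from a steady-state affinity model; triplicate experiments.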

COCCOCCOCCOCCOCCOCCOCCOCCOCCOCc1cn(CC(Cn2cc(COCCOCCOCCOCCOCCOCCOCCOCCOCCOC)nn2)(Cn2cc(COCCOCCOCCOCCOCCOCCOCCOCCOCCOC)nn2)Cn2cc(COCCOCCOCCOCCOCCOCCOCCOCCOCCOC)nn2)nn1
Activity: inactive
